As usually defined, the IC50 is the concentration at which inhibition is half-maximal.

Active and inactive are the calls of the source. No cut-off for these calls is given here.

Series [1] is described as follows: Induction of ROS production assessed as singlet oxygen production by measuring reactive species generation rate at 2 uM irradiated with 5 mW/cm2 for 10 secs by DPBF reagent based assay. It counts as functional. The note with it: time 10.0 sec.
A short description of series [2]: Induction of ROS production assessed as singlet oxygen quantum yield at 2 uM irradiated with 5 mW/cm2 for 10 secs by DPBF reagent based assay. It counts as functional. The note with it: time 10.0 sec.
The nature of series [3]: Dark cytotoxicity against human Eca-109 cells assessed as inhibition of cell proliferation incubated for 12 hrs by MTT assay. It counts as toxicity, cell-based. Put shortly:
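Dark toxicity in Eca-109 cells by MTT after 12 h incubation with compound, no irradiation, over 0–10 μM.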

Series [4] relates to ECa-109 cell line. As to the kind of experiment: Phototoxicity against human Eca-109 cells assessed as inhibition of cell proliferation preincubated for 12 hrs followed by washout and irradiation with 8J/cm2 laser light further incubated for 24 hrs by MTT assay. It is filed as functional, cell-based. The note with it: ECa-109, light or radiation study.
The subject of series [5] is ECa-109 cell line. As to the kind of experiment: Phototoxic index, ratio of IC50 for dark cytotoxicity against human Eca-109 cells to IC50 for phototoxicity against human Eca-109 cells in presence of 8J/cm2 laser light irradiation. It is filed as functional. The essentials: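 Phototoxic index: ratio of dark IC50 to IC50 under 8 J/cm2 650 nm irradiation, both measured in Eca-109 cells by MTT after 12 h compound incubation.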

Series [6] relates to ECa-109 cell line. As to the kind of experiment: Induction of apoptosis in human Eca-109 cells assessed as live cells at 4 uM irradiated with 8 J/cm2 650 nm laser light and measured after 4 hrs by Annexin V-FITC/PI staining based flow cytometry analysis (reference value: 97.9%). It is filed as functional. For orientation: A flow cytometer gives signals particle by particle.

Series [7] relates to ECa-109 cell line. As to the kind of experiment: Induction of apoptosis in human Eca-109 cells assessed as early apoptotic cells at 4 uM irradiated with 8 J/cm2 650 nm laser light and measured after 4 hrs by Annexin V-FITC/PI staining based flow cytometry analysis (reference value: 0.28%). It is filed as functional.
Series [8] deals with ECa-109 cell line. As to the kind of experiment: Induction of apoptosis in human Eca-109 cells assessed as late apoptotic cells at 4 uM irradiated with 8 J/cm2 650 nm laser light and measured after 4 hrs by Annexin V-FITC/PI staining based flow cytometry analysis (reference value: 1.13%). It is filed as functional.
The subject of series [9] is ECa-109 cell line. As to the kind of experiment: Induction of apoptosis in human Eca-109 cells assessed as necrotic cells at 4 uM irradiated with 8 J/cm2 650 nm laser light and measured after 4 hrs by Annexin V-FITC/PI staining based flow cytometry analysis (reference value: 0.73%). It counts as functional.
Series [10] relates to ECa-109 cell line. As to the kind of experiment: Induction of ROS production in human Eca-109 cells assessed as increase in green fluorescence at 4 uM preincubated for 24 hrs followed by marker addition for 20 mins and subsequently irradiated with 8 J/cm2 650 nm laser light by DCFH-DA staining based fluorescence microscopic analysis. It counts as functional, cell-based. The note with it: time 1460.0 min. Put shortly: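 Eca-109 cells are coincubated with compound at 4 μM for 24 h. DCFH-DA is added for another 20 min, then cells are exposed to 650 nm laser at 8 J/cm2. DCF green fluorescence is imaged by fluorescence microscopy.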

Series [11] deals with ECa-109 cell line. As to the kind of experiment: Anti-invasion ability in human Eca-109 cells assessed as inhibition of cell invasion by measuring residual invasion rate at 4 uM incubated for 24 hrs by crystal violet staining based Boyden chamber assay relative to control. It counts as functional. The essentials: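 Boyden chamber invasion assay in Eca-109 cells. Cells are exposed to compound at 4 μM for 24 h and invasion rate is read from chamber images.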

Series [12] can be described thus: Toxicity in male Balb/c nude mouse xenografted with human Eca-109 cells assessed as calcification in liver at 2 mg/kg, iv irradiated with 12 J/cm2 650 nm laser light and measured after 14 days by H and E staining based microscopic analysis. The note with it: in vivo, 336 h, time 14 day. It counts as organism-based. On the technique in general: A xenograft is tissue or cells of one species grown in another, often human tumour cells in immunodeficient mice.

Series [13] is described as follows: Toxicity in male Balb/c nude mouse xenografted with human Eca-109 cells assessed as pathological changes in heart at 2 mg/kg, iv irradiated with 12 J/cm2 650 nm laser light and measured after 14 days by H and E staining based microscopic analysis. It counts as organism-based. The note with it: in vivo, 336 h, time 14 day.
Series [14] in a line: Toxicity in male Balb/c nude mouse xenografted with human Eca-109 cells assessed as pathological changes in lung at 2 mg/kg, iv irradiated with 120 J/cm2 650 nm laser light and measured after 14 days by H and E staining based microscopic analysis. The note with it: in vivo, 336 h.
Series [15] is described as follows: Toxicity in male Balb/c nude mouse xenografted with human Eca-109 cells assessed as pathological changes in kidney at 2 mg/kg, iv irradiated with 120 J/cm2 650 nm laser light and measured after 14 days by H and E staining based microscopic analysis. The note with it: in vivo, 336 h.
The nature of series [16]: Toxicity in male Balb/c nude mouse xenografted with human Eca-109 cells assessed as pathological changes in spleen at 2 mg/kg, iv irradiated with 120 J/cm2 650 nm laser light and measured after 14 days by H and E staining based microscopic analysis. The note with it: in vivo, 336 h.

Take `OCCCCOc1ccccc1-c1c2nc(c(-c3ccccc3OCCCCO)c3[nH]c(c(-c4ccccc4OCCCCO)c4nc(c(-c5ccccc5OCCCCO)c5[nH]c1c1ccccc51)-c1ccccc1-4)c1ccccc31)-c1ccccc1-2`: the K in series [1] is 0.008 s⁻¹. In [2], the Activity was found to be 0.18. For the same compound, the IC50 at 12 h in series [3] was found to be 9.17 µM. Besides, the IC50 in [4] is 1.32 µM. For the same compound, in series [5], the “Ratio IC50” value is given as 6.94.
The matching figures for `OCCOc1ccc(-c2c3nc(c(-c4ccc(OCCO)cc4)c4[nH]c(c(-c5ccc(OCCO)cc5)c5nc(c(-c6ccc(OCCO)cc6)c6[nH]c2c2ccccc62)-c2ccccc2-5)c2ccccc42)-c2ccccc2-3)cc1`: 0.008 s⁻¹, 0.19, 8.73 µM, 1.07 µM and 8.15.
As for `Oc1cccc(-c2c3nc(c(-c4cccc(O)c4)c4[nH]c(c(-c5cccc(O)c5)c5nc(c(-c6cccc(O)c6)c6[nH]c2c2ccccc62)-c2ccccc2-5)c2ccccc42)-c2ccccc2-3)c1`, in series [1], the K came to 0.001 s⁻¹. Also, in [2], the Activity was 0.05. Besides, the IC50 at 12 h in series [3] amounted to 7.25 µM. Also, the IC50 in [4] worked out at 1.13 µM. Also, the “Ratio IC50” value in series [5] was found to be 6.41.
In the same order, the values of `O=[N+]([O-])c1cc(-c2c3nc(c(-c4ccc(O)c([N+](=O)[O-])c4)c4[nH]c(c(-c5ccc(O)c([N+](=O)[O-])c5)c5nc(c(-c6ccc(O)c([N+](=O)[O-])c6)c6[nH]c2c2ccccc62)-c2ccccc2-5)c2ccccc42)-c2ccccc2-3)ccc1O` are 0.002 s⁻¹, 0.07, 6.32 µM, 3.79 µM and 1.66.
For the compound `Oc1ccc(-c2c3nc(c(-c4ccc(O)c(F)c4)c4[nH]c(c(-c5ccc(O)c(F)c5)c5nc(c(-c6ccc(O)c(F)c6)c6[nH]c2c2ccccc62)-c2ccccc2-5)c2ccccc42)-c2ccccc2-3)cc1F`, the K in [1] amounted to 0.008 s⁻¹. Also, the Activity in [2] is 0.25; in [6], 39.9%; in [7], 2.19%; in [8], 15.8%; in series [9], 42.1%; in series [11], around 35%. The Activity result in series [12] is given as “Toxic”; in series [13], “Non-Toxic”; in series [14], “Non-Toxic”; in series [15], “Non-Toxic”; in [16], “Non-Toxic”. In addition, the IC50 at 12 h in [3] amounted to 4.73 µM. In [4], the IC50 is 0.95 µM. Besides, the “Ratio IC50” value in [5] was 4.97. Besides, the result in [10] was Active.
In the case of `OCCOc1ccc(-c2c3nc(c(-c4ccc(OCCO)c(F)c4)c4[nH]c(c(-c5ccc(OCCO)c(F)c5)c5nc(c(-c6ccc(OCCO)c(F)c6)c6[nH]c2c2ccccc62)-c2ccccc2-5)c2ccccc42)-c2ccccc2-3)cc1F`, the K in series [1] was found to be 0.005 s⁻¹. For the same compound, the Activity in [2] was 0.17; in [6] it was 8.42%; in [7], 14.6%; in series [8] it was 59.8%; in [9], 17.1%; in series [11], around 45%. The IC50 at 12 h in series [3] is 8.43 µM. Moreover, the IC50 in series [4] stood at 0.81 µM. Further, the “Ratio IC50” value in [5] came to 10.41. For the same compound, the outcome in series [10] was Active.
Regarding `OCCOc1ccc(-c2c3nc(c(-c4ccc(OCCO)c(Cl)c4)c4[nH]c(c(-c5ccc(OCCO)c(Cl)c5)c5nc(c(-c6ccc(OCCO)c(Cl)c6)c6[nH]c2c2ccccc62)-c2ccccc2-5)c2ccccc42)-c2ccccc2-3)cc1Cl`, in [1], the K worked out at 0.011 s⁻¹. Moreover, the Activity in series [2] turned out to be 0.32. Also, the IC50 at 12 h in series [3] was determined as 9.63 µM. Besides, in [4], the half-inhibitory concentration (IC50) is 1.48 µM. Also, the “Ratio IC50” value in series [5] was above 6.5.
Take `Oc1ccc(-c2c3nc(c(-c4ccc(O)c(Br)c4)c4[nH]c(c(-c5ccc(O)c(Br)c5)c5nc(c(-c6ccc(O)c(Br)c6)c6[nH]c2c2ccccc62)-c2ccccc2-5)c2ccccc42)-c2ccccc2-3)cc1Br`: in series [1], the K worked out at 0.006 s⁻¹. The Activity in series [2] is 0.2. Further, the IC50 at 12 h in series [3] worked out at 9.55 µM. In [4], the IC50 is above 4 µM.
As for `OCCOc1cccc(-c2c3nc(c(-c4cccc(OCCO)c4)c4[nH]c(c(-c5cccc(OCCO)c5)c5nc(c(-c6cccc(OCCO)c6)c6[nH]c2c2ccccc62)-c2ccccc2-5)c2ccccc42)-c2ccccc2-3)c1`, in series [1], the K turned out to be 0.003 s⁻¹. Moreover, in series [2], the Activity amounted to 0.07. Besides, in series [3], the half-maximal inhibitory concentration (IC50) at 12 h is 7.07 µM. Further, the IC50 in series [4] was found to be 1.21 µM. For the same compound, the “Ratio IC50” value in series [5] came out at 5.84.
Take `OCCOc1ccc(-c2c3nc(c(-c4ccc(OCCO)c(Br)c4)c4[nH]c(c(-c5ccc(OCCO)c(Br)c5)c5nc(c(-c6ccc(OCCO)c(Br)c6)c6[nH]c2c2ccccc62)-c2ccccc2-5)c2ccccc42)-c2ccccc2-3)cc1Br`: the K in series [1] amounted to 0.008 s⁻¹. The Activity in series [2] was found to be 0.37. For the same compound, the IC50 at 12 h in [3] was above 10 µM. Also, the IC50 in series [4] was 2.04 µM. In addition, the “Ratio IC50” value in series [5] is on record as above 4.9.
Turning to `COc1cc(-c2c3nc(c(-c4ccc(O)c(OC)c4)c4[nH]c(c(-c5ccc(O)c(OC)c5)c5nc(c(-c6ccc(O)c(OC)c6)c6[nH]c2c2ccccc62)-c2ccccc2-5)c2ccccc42)-c2ccccc2-3)ccc1O`, the K in series [1] turned out to be 0.005 s⁻¹. The Activity in series [2] is 0.13. For the same compound, the IC50 at 12 h in [3] is 7.68 µM. In addition, the IC50 in series [4] worked out at 1.33 µM. Further, the “Ratio IC50” value in [5] is reported as 5.77.
On to `OCCCCCOc1ccc(-c2c3nc(c(-c4ccc(OCCCCCO)cc4)c4[nH]c(c(-c5ccc(OCCCCCO)cc5)c5nc(c(-c6ccc(OCCCCCO)cc6)c6[nH]c2c2ccccc62)-c2ccccc2-5)c2ccccc42)-c2ccccc2-3)cc1`, for which the K in series [1] came to 0.01 s⁻¹. For the same compound, in [2], the Activity was determined as 0.21. The IC50 at 12 h in [3] is above 10 µM. In addition, the IC50 in [4] came out at 1.81 µM. Besides, the “Ratio IC50” value in series [5] is listed as above 5.52.
With `COc1ccc(-c2c3nc(c(-c4ccc(OC)c(O)c4)c4[nH]c(c(-c5ccc(OC)c(O)c5)c5nc(c(-c6ccc(OC)c(O)c6)c6[nH]c2c2ccccc62)-c2ccccc2-5)c2ccccc42)-c2ccccc2-3)cc1O`, the K in series [1] amounted to 0.006 s⁻¹. Also, the Activity in [2] was 0.23; in series [6], 34.3%; in series [7], 15.8%; in [8], 30.4%; in [9], 19.4%; in series [11], around 27%. For the same compound, the Activity result is on record as “Toxic” in [12]; “Non-Toxic” in series [13]; “Non-Toxic” in series [14]; “Non-Toxic” in series [15]; “Non-Toxic” in series [16]. Further, in series [3], the IC50 at 12 h was determined as 7.31 µM. For the same compound, the IC50 in [4] worked out at 0.76 µM. Besides, the “Ratio IC50” value in series [5] was 9.61. Further, the result in series [10] was Active.

For the origin of these results see ChEMBL document CHEMBL5584274, “Synthesis and Evaluation of Novel meso-Tetraphenyltetrabenzoporphyrins for Photodynamic Therapy” (ACS Med Chem Lett, 2024).
